From ChEMBL document CHEMBL1141482, “Selective, high affinity A(2B) adenosine receptor antagonists: N-1 monosubstituted 8-(pyrazol-4-yl)xanthines” (Bioorg Med Chem Lett, 2008)

Key:
Adenosine receptor A2b = biological target: T1, Adenosine receptor A2b (Homo sapiens, UniProt P29275); assay: Displacement of [3H]-ZM241385 from human A2B receptor expressed in HEK293 cell membranes
T1 sequence (P29275 whole entry): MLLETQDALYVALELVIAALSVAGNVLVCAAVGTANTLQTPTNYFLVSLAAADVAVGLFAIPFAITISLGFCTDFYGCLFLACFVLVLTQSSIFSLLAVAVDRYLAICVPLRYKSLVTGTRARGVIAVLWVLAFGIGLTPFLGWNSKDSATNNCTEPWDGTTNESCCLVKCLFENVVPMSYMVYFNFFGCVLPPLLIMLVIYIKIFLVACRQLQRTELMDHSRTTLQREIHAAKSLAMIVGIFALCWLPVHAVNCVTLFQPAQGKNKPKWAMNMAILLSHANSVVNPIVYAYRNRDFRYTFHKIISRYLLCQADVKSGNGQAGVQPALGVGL
How it was run: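 Membranes from HEK cells expressing A2B; binding sites labeled with 3H-ZM241385 at 14 nM and displaced competitively.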

Adenosine receptor A2a = Adenosine receptor A2a (Homo sapiens, UniProt P29274); assay: Displacement of [3H]ZM241385 from human A2A receptor expressed in HEK293 cell membranes
How it was run: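 A2A affinity by competition with 3H-ZM241385 (2 nM) for binding sites in membranes from HEK-A2A cells.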

Adenosine receptor A1 = biological target: T2, Adenosine receptor A1 (Homo sapiens, UniProt P30542); assay: Displacement of [3H]-CPX from human A1 receptor expressed in CHO cell membranes
T2 sequence (P30542 whole entry): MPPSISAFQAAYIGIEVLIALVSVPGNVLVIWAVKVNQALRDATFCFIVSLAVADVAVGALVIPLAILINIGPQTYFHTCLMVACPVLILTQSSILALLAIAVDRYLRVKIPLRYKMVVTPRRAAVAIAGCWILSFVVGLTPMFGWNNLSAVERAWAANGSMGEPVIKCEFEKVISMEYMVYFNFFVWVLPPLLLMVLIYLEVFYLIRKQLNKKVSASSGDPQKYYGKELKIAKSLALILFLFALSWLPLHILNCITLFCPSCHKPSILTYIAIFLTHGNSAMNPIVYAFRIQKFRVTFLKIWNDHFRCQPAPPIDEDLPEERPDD
How it was run: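 Competitive binding on membranes prepared from A1-expressing CHO cells, radioligand 3H-CPX at 0.5 nM.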

Homo sapiens [1] = organism: Homo sapiens; assay: Selectivity for human A2B receptor over human A1 receptor
Adenosine receptor A3 = biological target: T3, Adenosine receptor A3 (Homo sapiens, UniProt P0DMS8); assay: Displacement of [125I]-AB-MECA from human A3 receptor expressed in CHO cells; assay type: cell-based
T3 sequence (P0DMS8 whole entry): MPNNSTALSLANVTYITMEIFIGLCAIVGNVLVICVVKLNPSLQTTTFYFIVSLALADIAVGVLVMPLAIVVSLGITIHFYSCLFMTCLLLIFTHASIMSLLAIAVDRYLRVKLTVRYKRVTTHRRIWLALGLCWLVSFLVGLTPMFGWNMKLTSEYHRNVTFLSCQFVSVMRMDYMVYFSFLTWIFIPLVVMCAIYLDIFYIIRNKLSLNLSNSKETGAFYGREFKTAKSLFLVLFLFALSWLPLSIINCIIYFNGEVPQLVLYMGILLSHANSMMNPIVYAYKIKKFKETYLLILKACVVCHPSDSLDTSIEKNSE
How it was run: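 A3 binding: competition for sites labeled by 125I-AB-MECA using CHO cells expressing the A3 receptor.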

Homo sapiens [2] = organism: Homo sapiens; assay: Selectivity for human A2B receptor over human A3 receptor
Homo sapiens [3] = organism: Homo sapiens; assay: Selectivity for human A2B receptor over human A2A receptor

Chain of Adenosine receptor A2a (P29274 whole entry): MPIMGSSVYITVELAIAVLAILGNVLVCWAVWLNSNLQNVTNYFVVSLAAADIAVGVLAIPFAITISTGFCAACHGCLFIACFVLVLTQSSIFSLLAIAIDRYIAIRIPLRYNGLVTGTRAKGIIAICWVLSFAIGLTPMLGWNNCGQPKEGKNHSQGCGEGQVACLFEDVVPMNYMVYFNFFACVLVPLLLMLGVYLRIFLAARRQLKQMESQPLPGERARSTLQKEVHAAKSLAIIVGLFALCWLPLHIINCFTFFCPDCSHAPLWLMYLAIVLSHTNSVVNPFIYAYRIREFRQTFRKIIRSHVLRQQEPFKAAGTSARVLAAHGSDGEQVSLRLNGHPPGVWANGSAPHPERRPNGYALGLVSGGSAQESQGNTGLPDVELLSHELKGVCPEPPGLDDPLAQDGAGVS

- Ki (Adenosine receptor A2b): 0.013 µM
- Ki (Adenosine receptor A2a): > 5 µM
- Ki (Adenosine receptor A1): > 6 µM
- Ratio Ki (Homo sapiens [1]): > 460
- Ki (Adenosine receptor A3): > 9 µM
- Ratio Ki (Homo sapiens [2]): > 700
- Ratio Ki (Homo sapiens [3]): > 380
Structure (SMILES): O=c1[nH]c2nc(-c3cnn(Cc4noc(-c5ccc(C(F)(F)F)cc5)n4)c3)[nH]c2c(=O)n1CC1CC1
